Source: ChEMBL document CHEMBL4339222, “Covalent Inhibitors of Plasmodium falciparum Glyceraldehyde 3-Phosphate Dehydrogenase with Antimalarial Activity in Vitro” (ACS Med Chem Lett, 2019)
Activity calls are given as the source filed them. No cut-off for these calls is given here.

What was measured:
Plasmodium falciparum [1] = assay: Inhibition of recombinant His-tagged Plasmodium falciparum GAPDH expressed in Escherichia coli assessed as reduction in NADH formation by measuring Kinact/Ki ratio in presence of NAD+, DL-glyceraldehyde 3-phosphate and GAPDH by spectrophotometry based Ferdinand assay
Plasmodium falciparum [2] = assay: Antimalarial activity against CQ-susceptible Plasmodium falciparum D10 infected in human type A-positive red blood cells assessed as inhibition of parasite growth incubated for 72 hrs by spectrophotometry based parasite lactate dehydrogenase assay; assay type: functional, organism-based
Outline: (§1)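 pLDH assay on P. falciparum D10 and W2 blood-stage cultures exposed to compound for 72 h; chloroquine run as control. IC50 values are the mean of three separate experiments, each done in duplicate, with SD.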

Plasmodium falciparum [3] = assay: Antimalarial activity against CQ-resistant Plasmodium falciparum W2 infected in human type A-positive red blood cells assessed as inhibition of parasite growth incubated for 72 hrs by spectrophotometry based parasite lactate dehydrogenase assay; assay type: functional, organism-based; outline: as §1
HMEC-1 = assay: Cytotoxicity in human HMEC1 cells assessed as reduction in cell viability incubated for 72 hrs by MTT assay; assay type: cell-based; conditions: HMEC-1, 72 h
Outline: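 Human endothelial HMEC-1 cells exposed to compound for 72 h, then viability read by MTT (tetrazolium reduction) assay. Values are the mean ± SD of three separate experiments, each run in duplicate.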

[4] = Selectivity index, ratio of IC50 for human HMEC1 cells to IC50 for antimalarial activity against CQ-susceptible Plasmodium falciparum D10 infected in human type A-positive red blood cells; assay type: toxicity; conditions: read-out: Ratio IC50
Outline: (§2)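 SI taken as HMEC-1 IC50 divided by antiplasmodial IC50. […] Each value is the mean of three experiments done in duplicate, with SD.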

[5] = Selectivity index, ratio of IC50 for human HMEC1 cells to IC50 for antimalarial activity against CQ-resistant Plasmodium falciparum W2 infected in human type A-positive red blood cells; assay type: toxicity; conditions: read-out: Ratio IC50; outline: as §2
[6] = Plasmodium falciparum, D10, 72 h, read-out: IC50
[7] = Plasmodium falciparum, W2, 72 h, read-out: IC50

SMILES | Ratio (Plasmodium falciparum [1]) | IC50 (Plasmodium falciparum [2]; [6]) | IC50 (Plasmodium falciparum [3]; [7]) | IC50 (HMEC-1) | selectivity ratio [4] | selectivity ratio [5] | IC50 (Plasmodium falciparum [2]) | IC50 (Plasmodium falciparum [3])
N[C@H](C(=O)NCc1ccc(F)cc1)[C@@H]1CC(Br)=NO1 | inactive | – | – | – | – | – | – | –
N[C@H](C(=O)NCCc1ccccc1)[C@@H]1CC(Br)=NO1 | 0.4 s⁻¹ M⁻¹ | 280 nM | 250 nM | > 100000 nM | > 357 | > 400 | – | –
CCN(CC)CCCC(C)Nc1ccnc2cc(Cl)ccc12 (configuration not stated) [CHLOROQUINE] | – | – | – | > 40000 nM | – | – | – | –
COC(=O)[C@@H](N)[C@@H]1CC(Br)=NO1 | 10.7 s⁻¹ M⁻¹ | 790 nM | 880 nM | 34800 nM | 44 | 39.5 | – | –
N[C@H](COCc1ccccc1)[C@@H]1CC(Br)=NO1 | 2.6 s⁻¹ M⁻¹ | – | – | – | – | – | Not Active | Not Active
N[C@H](CS(=O)(=O)Cc1ccccc1)[C@@H]1CC(Br)=NO1 | inactive | – | – | – | – | – | – | –
N[C@H](C(=O)O)[C@@H]1CC(Br)=NO1 | 0.7 s⁻¹ M⁻¹ | 350 nM | 340 nM | 19700 nM | 56.3 | 57.9 | – | –
N[C@H](C(=O)OCc1ccccc1)[C@@H]1CC(Br)=NO1 | 6.6 s⁻¹ M⁻¹ | 370 nM | 260 nM | > 65000 nM | > 176 | > 250 | – | –
N[C@H](CS(=O)(=O)Cc1ccccc1)[C@H]1CC(Br)=NO1 | 1.6 s⁻¹ M⁻¹ | – | – | – | – | – | Not Active | Not Active
COc1ccc(CNC(=O)[C@@H](N)[C@@H]2CC(Br)=NO2)cc1 | inactive | – | – | – | – | – | – | –
N[C@H](CSCc1ccccc1)[C@H]1CC(Br)=NO1 | 0.2 s⁻¹ M⁻¹ | – | – | – | – | – | Not Active | Not Active
N[C@H](C(=O)NCc1ccc([N+](=O)[O-])cc1)[C@@H]1CC(Br)=NO1 | 1.9 s⁻¹ M⁻¹ | 790 nM | 720 nM | 36100 nM | 45.7 | 50.1 | – | –
N[C@H](CSCc1ccccc1)[C@@H]1CC(Br)=NO1 | 1.6 s⁻¹ M⁻¹ | – | – | – | – | – | Not Active | Not Active
N[C@H](C(=O)NCc1ccccc1)[C@@H]1CC(Br)=NO1 | 0.6 s⁻¹ M⁻¹ | 360 nM | 480 nM | 14900 nM | 41.4 | 31 | – | –
